This note sets out measurements from ChEMBL document CHEMBL1129431, “Derivatives of (R)- and (S)-5-fluoro-8-hydroxy-2-(dipropylamino)tetralin: synthesis and interactions with 5-HT1A receptors” (J Med Chem, 1996).

The target in assay [1] is T1, 5-hydroxytryptamine receptor 1A (Rattus norvegicus, UniProt P19327).
T1 sequence (P19327 whole entry): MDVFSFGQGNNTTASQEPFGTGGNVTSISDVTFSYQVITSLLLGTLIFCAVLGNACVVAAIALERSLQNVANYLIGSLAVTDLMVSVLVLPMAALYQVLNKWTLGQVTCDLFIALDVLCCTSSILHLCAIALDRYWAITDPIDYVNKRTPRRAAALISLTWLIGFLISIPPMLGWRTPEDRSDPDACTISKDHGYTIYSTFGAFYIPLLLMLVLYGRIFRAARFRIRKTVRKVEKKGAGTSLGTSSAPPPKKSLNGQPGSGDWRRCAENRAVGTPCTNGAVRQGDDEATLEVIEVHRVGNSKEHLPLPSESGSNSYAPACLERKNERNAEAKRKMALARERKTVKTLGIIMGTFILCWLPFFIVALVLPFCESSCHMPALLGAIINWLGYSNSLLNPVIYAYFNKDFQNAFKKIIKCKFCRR
In words: Binding affinity against rat hippocampal 5-hydroxytryptamine 1A (5-HT1A) receptor determined using [3H]8-OH-DPAT as radioligand. The assay is classed as tissue-based, Hippocampus.

Assay [2] addresses T2, 5-hydroxytryptamine receptor 1A (Rattus norvegicus) (UniProt P19327).
T2 sequence (whole entry): T1 sequence (P19327 whole entry)
Briefly: Effect against 5-hydroxytryptamine 1A receptor mediated inhibition of VIP-stimulated cAMP production at 0.1 uM dose. The format is functional. The conditions noted are these: values are per cent of control. The method in brief: (§1)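 GH4ZD10 cells expressing rat 5-HT1A receptors were detached with EBSS plus 1 mM EDTA and resuspended to ~1×10^7 cells/mL in Ham's F10 with 0.01% ascorbic acid and 0.1 mM IBMX. After 1 h preincubation at 37 °C they were diluted to 0.8-1.5×10^6 cells/mL, then incubated 20 min at 37 °C with VIP (39 nM final) plus compound, alone or with 5-HT, in duplicate. The reaction was stopped by boiling. cAMP was measured in triplicate by protein-binding assay and expressed as % of the VIP-stimulated response.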
(cAMP levels reflect the balance of adenylyl cyclase and phosphodiesterase activity.)

The target of assay [3] is T2, 5-hydroxytryptamine receptor 1A (Rattus norvegicus). In words: Effect on 5-hydroxytryptamine 1A receptor mediated inhibition of VIP-stimulated cAMP production at dose of 0.01 uM+ 1 uM 5-HT. To be noted: values are per cent of control. The format is functional. The essentials:
as §1

For assay [4] the target is unchanged. In words: Effect on 5-hydroxytryptamine 1A receptor mediated inhibition of VIP-stimulated cAMP production at dose of 1 uM. The assay is classed as functional. The conditions noted are these: values are per cent of control. The essentials: as §1
For assay [5] the target is unchanged. Briefly: Effect on 5-hydroxytryptamine 1A receptor mediated inhibition of VIP-stimulated cAMP production at dose of 50 uM. The conditions noted are these: values are per cent of control. The format is functional. The method in brief: (§2)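 GH4ZD10 cells expressing rat 5-HT1A receptors, detached with EDTA-supplemented Ca/Mg-free EBSS and resuspended in Ham's F10 with 0.01% ascorbic acid and 0.1 mM IBMX. Preincubated 1 h at 37 °C, then 0.8-1.5×10^6 cells/mL incubated 20 min at 37 °C with VIP (39 nM final) plus compounds. Duplicate samples stopped by boiling. cAMP measured in triplicate by protein-binding assay. Results are given as % of the VIP-stimulated response.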

For assay [6] the target is unchanged. In words: Effect on 5-hydroxytryptamine 1A receptor mediated inhibition of VIP-stimulated cAMP production at dose of 10 uM. The assay is classed as functional. The conditions noted are these: values are per cent of control. The essentials: as §1
For assay [7] the target is unchanged. Briefly: Effect on 5-hydroxytryptamine 1A receptor-mediated inhibition of VIP-stimulated cAMP production at dose of 1 uM+ 10 uM 5-HT. The format is functional. To be noted: values are per cent of control. The method in brief: as §1
The target is the same in assay [8]. Briefly: Effect on 5-hydroxytryptamine 1A receptor mediated inhibition of VIP-stimulated cAMP production at dose of 0.1 uM + 1 uM 5-HT. The conditions noted are these: values are per cent of control. The assay is classed as functional. The method in brief: as §1
Assay [9] shares this target. Briefly: Effect on 5-hydroxytryptamine 1A receptor mediated inhibition of VIP-stimulated cAMP production at dose of 30 uM. The assay is classed as functional. The conditions noted are these: values are per cent of control. The method in brief: as §1
For assay [10] the target is unchanged. In words: Effect on 5-hydroxytryptamine 1A receptor mediated inhibition of VIP-stimulated cAMP production at dose of 1 uM+ 10 uM 5-HT. The assay is classed as functional. The conditions noted are these: values are per cent of control. The method in brief:
as §1

The target is the same in assay [11]. In words: Effect on 5-hydroxytryptamine 1A receptor mediated inhibition of VIP-stimulated cAMP production at dose of 0.05 uM. The assay is classed as functional. The conditions noted are these: values are per cent of control. The method in brief:
as §2

Assay [12] shares this target. In words: (§3) Effect on 5-hydroxytryptamine 1A receptor mediated inhibition of VIP-stimulated cAMP production at dose of 1 uM+ 50 uM 5-HT. The format is functional. The conditions noted are these: values are per cent of control. The method in brief:
as §2

Assay [13] has the same target. Described as §3. The format is functional. The conditions noted are these: values are per cent of control. The method in brief: as §1
The source holds these as a separate data set.

Assay [14] has the same target. The conditions noted are these: 0.1 uM.
For assay [15] the target is unchanged. To be noted: 1 uM.

In general, Ki refers to the dissociation constant of the complex between target and ligand, obtained from inhibition or displacement. The low end stands for tighter binding, the high end for weaker binding.

Values joined by “and” are separate entries in the source; they are usually repeats but may differ in a detail not shown here. Equal entries are not always repeated.

Turning to `CCCN(CCC)[C@@H]1CCc2c(F)ccc(C(C)=O)c2C1` [listing 1 of 3 here], the inhibition constant (Ki) in assay [1] was 6.9 nM.

As to `CCCN(CCC)[C@H]1CCc2cccc(-c3ccco3)c2C1`, in assay [1], affinity was put at a Ki of 1.8 nM.

On to `CCCN(CCC)[C@@H]1CCc2c(F)cccc2C1`, for which the response, % of control in [2] was 93% and 98%; in assay [3], 60%; in assay [4], 85%; in [5], 78%; in [6], 81%; in assay [7], 58%.

Take `CCCN(CCC)[C@@H]1CCc2c(F)ccc(OS(=O)(=O)C(F)(F)F)c2C1` [listing 1 of 3 here]: the Ki in [1] stood at 18.5 nM.

Consider `CCCN(CCC)[C@H]1CCc2c(F)ccc(OS(=O)(=O)C(F)(F)F)c2C1`, for which the inhibition constant (Ki) in assay [1] came out at 490 nM.

Regarding `CCCN(CCC)[C@H]1CCc2c(F)ccc(-c3ccco3)c2C1`, the response, % of control in [2] was 100%; in [8], 56%; in [4] it was 98%; in assay [6], 98%.

Consider `CCCN(CCC)[C@@H]1CCc2c(F)ccc(OS(=O)(=O)C(F)(F)F)c2C1` [listing 2 of 3 here], for which the response, % of control in [2] is 98%; in [8], 60%; in assay [9], 48%; in [4], 91%; in assay [6], 61%; in [10] it was 52%.

As for `CCCN(CCC)[C@@H]1CCc2c(F)ccc(-c3cccs3)c2C1` [listing 1 of 2 here], the affinity in assay [1], expressed as Ki, was 35 nM.

In the case of `CCCN(CCC)[C@@H]1CCc2c(F)ccc(C(C)=O)c2C1` [listing 2 of 3 here], in assay [1], the affinity corresponds to a Ki of 6.9 nM.

For `CCCN(CCCCN1C(=O)CC2(CCCC2)CC1=O)[C@@H]1CCc2c(F)ccc(OC)c2C1`, the response, % of control was found to be 56% in assay [8]; 62% in [11]; 56% in assay [4]; 41% in [5]; 40% in assay [12]. In assay [1], this molecule had a Ki below 0.3 nM.

With `CCCN(CCCCN1C(=O)CC2(CCCC2)CC1=O)[C@@H]1CCc2c(F)ccc(O)c2C1`, the response, % of control stood at 68% in assay [8], 72% in assay [11], 66% in assay [4] and 68% in assay [5]. In assay [1], this molecule displayed an inhibition constant (Ki) below 0.3 nM.

Take `CCCN(CCC)[C@@H]1CCc2c(F)ccc(OS(=O)(=O)C(F)(F)F)c2C1` [listing 3 of 3 here]: the inhibitory constant (Ki) in [1] came out at 18.5 nM.

In turn, `CCCN(CCC)[C@@H]1CCc2cccc(S(=O)(=O)C(F)(F)F)c2C1` displayed a Ki in assay [1] of 3.8 nM.

For the molecule `CCCN(CCCCN1C(=O)CC2(CCCC2)CC1=O)[C@@H]1CCc2c(F)ccc(C(C)=O)c2C1`, the response, % of control in assay [8] was 61%; in assay [11] it was 50%; in assay [4], 59%; in [5], 48%; in assay [12] it was 55%. In assay [1], this molecule yielded a Ki below 0.3 nM.

In [1], `CCCN(CCC)[C@@H]1CCc2c(F)ccc(-c3cccs3)c2C1` [listing 2 of 2 here] yielded an inhibition constant (Ki) of 35 nM.

In the case of `CCCN(CCC)[C@H]1CCc2c(F)ccc(-c3cccs3)c2C1`, the response, % of control in assay [2] was determined as 99%; in assay [8], 57%; in [4], 96%; in assay [6], 88%.

In the case of `CCCN(CCC)[C@@H]1CCc2cccc(-c3ccco3)c2C1`, the affinity in [1] corresponds to a Ki of 9.3 nM.

With `CCCN(CCC)[C@H]1CCc2c(F)cccc2C1`, the response, % of control in assay [2] came out at 85%; in assay [8] it was 61%; in [13], 73%; in assay [4], 86%; in assay [5], 86%.

In the case of `CCCN(CCC)[C@@H]1CCc2c(F)ccc(C(C)=O)c2C1` [listing 3 of 3 here], the response, % of control was found to be 99% in [2]; 95% in [14]; 60% in assay [8]; 62% in assay [9]; 63% in [12]; 63% in [15]. The response, % of control in assay [6] was found to be 61%.

Consider `CCCN(CCCCN1C(=O)CC2(CCCC2)CC1=O)[C@H]1CCc2c(F)ccc(OS(=O)(=O)C(F)(F)F)c2C1`, for which the response, % of control in [8] was found to be 68%; in assay [11], 98%; in [4], 90%; in [5], 65%. Further, the Ki in assay [1] worked out at 177 nM.
